Values belong to the molecule of their own block, whether it stands above or below them. Calls of active or inactive are those of the source. The rule behind the calls is not given here.
Key:
Z-138 [1] = test: Antitumor activity against human Z138 cells xenografted in mouse assessed as reduction in tumor volume at 50 to 100 mg/kg, po BID measured for 10 days; assay type: functional, organism-based; settings: dose 50-100 mg/kg, time 10.0 day
[2] = Toxicity in mouse assessed as body weight loss at 25 mg/kg, po pretreated for 21 days followed by treatment holiday for 10 days and further compound treatment for 2 weeks starting from day 32 followed by 1 week treatment holiday; assay type: organism-based; settings: in vivo, 504 h, time 21 day
MDA-MB-468 = test: Induction of cell cycle arrest in human MDA-MB-468 cells assessed as increase in 4n cell population measured upto 5000 nM measured for 7 to 10 days by propidium iodide staining based flow cytometric analysis; assay type: functional; settings: time 7-10 day
JVM-2 = test: Induction of apoptosis in human JVM-2 cells assessed as early apoptotic cells incubated for 6 days by annexin-V/FITC propidium iodide staining based flow cytometry analysis; assay type: functional, cell-based; settings: dose <= 5000.0 nM, time 6.0 day
JeKo-1 = test: Induction of cell cycle arrest in human JeKo-1 cells assessed as increase in 2n cell population measured upto 5000 nM measured for 3 days by propidium iodide staining based flow cytometric analysis; assay type: functional; settings: time 3.0 day
Z-138 [3] = test: Antitumor activity against human Z138 cells xenografted in mouse at 25 to 50 mg/kg, po qd measured at 14 to 21 days; assay type: functional, organism-based; settings: dose lower […], dose upper 50.0 mg/kg, time 14-21 day
Z-138 [4] = test: Induction of cell cycle arrest in human Z138 cells assessed as increase in 2n cell population measured upto 5000 nM measured for 3 days by propidium iodide staining based flow cytometric analysis; assay type: functional; settings: time 3.0 day
COLO 320DM = test: Antiproliferative activity against human Colo 320DM cells assessed as cell growth inhibition incubated for 10 days; assay type: functional; settings: 240 h, time 10 day
Procedure, shortened: (§1)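 Outsourced panel run in 384-well plates. Cells were grown in RPMI-1640/10% FBS or a special medium at 37°C, 5% CO2. Compound was added 24 h after seeding as a 10-point, 3.16-fold series in 0.1% DMSO. Medium was refreshed and cells re-dosed at 168 h, with a time-zero plate kept. At 240 h cells were fixed, nuclei stained and imaged. gIC50 is growth midway between untreated and time zero, from a 4-parameter fit.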

SNU-5 = test: Antiproliferative activity against human SNU-5 cells assessed as cell growth inhibition incubated for 10 days; assay type: functional; settings: SNU-5, 240 h, time 10 day
RD = test: Antiproliferative activity against human RD cells assessed as cell growth inhibition incubated for 10 days; assay type: functional; settings: 240 h, time 10 day
SNB-19 = test: Antiproliferative activity against human SNB-19 cells assessed as cell growth inhibition incubated for 10 days; assay type: functional; settings: SNB-19, 240 h, time 10 day
A 172 = test: Antiproliferative activity against human A-172 cells assessed as cell growth inhibition incubated for 10 days; assay type: functional; settings: A 172, 240 h, time 10 day
Procedure, shortened: (§2)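 Cells kept in RPMI-1640 with 10% FBS, 2 mM L-alanyl-L-glutamine and 1 mM Na pyruvate (or a special medium) at 37°C, 5% CO2. Compound added 24 h after seeding, 10 concentrations in 3.16-fold dilution, 0.1% DMSO final. Medium replaced and cells re-dosed at 168 h; 240 h incubation. Nuclei fixed, dye-stained and imaged. gIC50 = growth midway between untreated and time-zero cell counts, from a 4-parameter fit.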

KLE = test: Antiproliferative activity against human KLE cells assessed as cell growth inhibition incubated for 10 days; assay type: functional; settings: 240 h, time 10 day
Procedure, shortened: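 Cells grown in RPMI-1640 with 10% FBS, 2 mM L-alanyl-L-glutamine and 1 mM Na pyruvate (or special medium) at 37°C, 5% CO2. Compound was added 24 h after seeding, with a parallel time-zero plate. Medium was replaced and the compound re-dosed at 168 h. Dosing used 10 concentrations (3.16-fold dilutions, 0.1% DMSO) over a 240 h incubation. Nuclei were stained and imaged. gIC50 is growth midway between untreated and time-zero, from a 4-parameter fit.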

J-RT3-T3-5 = test: Antiproliferative activity against human J-RT3-T3-5 cells assessed as cell growth inhibition incubated for 10 days; assay type: functional; settings: J-RT3-T3-5, 240 h, time 10 day
Procedure, shortened: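 Eurofins-panel 10-day assay in 384-well plates. Cells grown in RPMI-1640 with 10% FBS, 2 mM L-alanyl-L-glutamine and 1mM Na pyruvate, or a special medium, at 37°C in 5% CO₂. Compound added 24 h after seeding, 10-point 3.16-fold series in 0.1% DMSO. Medium replaced and compound re-dosed at 168 h. Nuclei fixed and stained after 240 h, then imaged to give a relative cell count. gIC50 is the concentration giving growth midway between untreated and time-zero counts, from a 4-parameter fit.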

Detroit 562 = test: Antiproliferative activity against human Detroit 562 cells assessed as cell growth inhibition incubated for 10 days; assay type: functional; settings: Detroit 562, 240 h, time 10 day; procedure, shortened: as §1
HCT-15 = test: Antiproliferative activity against human HCT-15 cells assessed as cell growth inhibition incubated for 10 days; assay type: functional; settings: HCT-15, 240 h, time 10 day; procedure, shortened: as §1
SK-N-DZ = test: Antiproliferative activity against human SK-N-DZ cells assessed as cell growth inhibition incubated for 10 days; assay type: functional; settings: 240 h, time 10 day
WI-38 = test: Antiproliferative activity against human WI-38 cells assessed as cell growth inhibition incubated for 10 days; assay type: functional; settings: WI-38, 240 h, time 10 day
CHL-1 = test: Antiproliferative activity against human CHL-1 cells assessed as cell growth inhibition incubated for 10 days; assay type: functional; settings: CHL-1, 240 h, time 10 day; procedure, shortened: as §2
MEG-01 = test: Antiproliferative activity against human MEG-01 cells assessed as cell growth inhibition incubated for 10 days; assay type: functional; settings: MEG-01, 240 h, time 10 day
SiHa = test: Antiproliferative activity against human SiHa cells assessed as cell growth inhibition incubated for 10 days; assay type: functional; settings: 240 h, time 10 day
LS174T = test: Antiproliferative activity against human LS174T cells assessed as cell growth inhibition incubated for 10 days; assay type: functional; settings: 240 h, time 10 day
SCC-9 = test: Antiproliferative activity against human SCC-9 cells assessed as cell growth inhibition incubated for 10 days; assay type: functional; settings: SCC-9, 240 h, time 10 day
SJSA-1 = test: Antiproliferative activity against human SJSA-1 cells assessed as cell growth inhibition incubated for 10 days; assay type: functional; settings: SJSA-1, 240 h, time 10 day
CRO-AP2 = test: Antiproliferative activity against human CRO-AP2 cells assessed as cell growth inhibition incubated for 10 days; assay type: functional; settings: CRO-AP2, 240 h, time 10 day; procedure, shortened: as §1
SW837 = test: Antiproliferative activity against human SW837 cells assessed as cell growth inhibition incubated for 10 days; assay type: functional; settings: SW837, 240 h, time 10 day
[5] = Antiproliferative activity against human HLF cells assessed as cell growth inhibition incubated for 10 days; assay type: functional; settings: 240 h, time 10 day; procedure, shortened: as §1
[6] = biological target: Protein arginine N-methyltransferase 5 (Homo sapiens) (UniProt O14744); test: Inhibition of PRMT5 in human Z138 cells expressing EGFP at 1 to 100000 nM incubated for 3 to 6 days; assay type: cell-based; settings: dose 1-100000 nM, time 3-6 day
SU.86.86 = test: Antiproliferative activity against human SU-86-86 cells assessed as cell growth inhibition incubated for 10 days; assay type: functional; settings: SU.86.86, 240 h, time 10 day

Sequence of Protein arginine N-methyltransferase 5 (Homo sapiens) (O14744 whole entry): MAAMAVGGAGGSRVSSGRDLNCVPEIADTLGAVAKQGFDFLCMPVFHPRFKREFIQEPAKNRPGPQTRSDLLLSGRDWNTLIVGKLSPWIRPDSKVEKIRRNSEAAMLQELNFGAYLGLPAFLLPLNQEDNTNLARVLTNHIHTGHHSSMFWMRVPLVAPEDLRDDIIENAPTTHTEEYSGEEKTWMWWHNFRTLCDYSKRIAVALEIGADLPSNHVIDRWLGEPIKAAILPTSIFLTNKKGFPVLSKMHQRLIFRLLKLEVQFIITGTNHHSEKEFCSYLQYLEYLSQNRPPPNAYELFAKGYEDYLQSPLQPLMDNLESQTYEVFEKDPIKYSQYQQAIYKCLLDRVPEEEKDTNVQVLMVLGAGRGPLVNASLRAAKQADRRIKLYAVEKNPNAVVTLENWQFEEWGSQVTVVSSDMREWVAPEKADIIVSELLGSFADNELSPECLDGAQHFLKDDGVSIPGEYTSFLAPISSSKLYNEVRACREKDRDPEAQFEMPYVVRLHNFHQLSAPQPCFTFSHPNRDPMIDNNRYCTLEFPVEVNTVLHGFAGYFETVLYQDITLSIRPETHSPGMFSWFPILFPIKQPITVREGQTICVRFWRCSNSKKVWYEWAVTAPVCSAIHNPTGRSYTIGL

SMILES: CC(=O)N1CCC(Nc2cc(C(=O)NC[C@H](O)CN3CCc4ccccc4C3)ncn2)CC1 [PEMRAMETOSTAT]
Activity (Z-138 [1]): Active | Activity [2]: Non-Toxic | Activity (MDA-MB-468): Active | Activity (JVM-2): Dose-Dependent Effect | Activity (JeKo-1): inactive | Activity (Z-138 [3]): Active | Activity (Z-138 [4]): Active

GI50 (COLO 320DM): 0.0825 µM | GI50 (SNU-5): 0.11 µM | GI50 (HCT-15): 0.0684 µM | GI50 (SK-N-DZ): 0.257 µM | GI50 (SJSA-1): 0.773 µM | GI50 (SW837): 0.102 µM | inhibition [6]: inactive
SMILES: O=C(NC[C@H](O)CN1CCc2ccccc2C1)c1ccnc(NC2CCC2)c1
GI50 (RD): 0.639 µM | GI50 (SNB-19): 0.223 µM | GI50 (A 172): 0.0296 µM | GI50 (KLE): 10 µM | GI50 (J-RT3-T3-5): 0.0432 µM | GI50 (Detroit 562): 0.104 µM | GI50 (WI-38): 0.0185 µM | GI50 (CHL-1): 0.247 µM | GI50 (MEG-01): 10 µM | GI50 (SiHa): 2.51 µM | GI50 (LS174T): 0.17 µM | GI50 (SCC-9): 0.747 µM | GI50 (CRO-AP2): 0.25 µM | GI50 [5]: 0.0877 µM | GI50 (SU.86.86): 0.934 µM

— ChEMBL document CHEMBL5653630, “Activation of the p53-MDM4 regulatory axis defines the anti-tumour response to PRMT5 inhibition through its role in regulating cellular splicing” (Sci Rep, 2018)
